Source: ChEMBL document CHEMBL3526114, “Histone deacetylase inhibitors increase human arylamine N-acetyltransferase-1 expression in human tumor cells” (Drug Metab Dispos, 2011)

Columns and labels:
[1] = tested on: NATb promoter of NAT1; experiment: Induction of Sp1 (GC>TA) mutant recruitment to NATb promoter in human HeLa cells at 0.5 uM after 24 hrs by luciferase reporter gene assay; assay type: cell-based; settings: read-out: FC
[2] = biological target: T1, NAT1 (arylamine N-acetyltransferase 1) (Homo sapiens, UniProt P18440); experiment: Increase in NAT1 enzyme activity in human HeLa cells at 0.5 uM using p-aminobenzoic acid substrate after 24 hrs by HPLC method relative to untreated control; assay type: ADME, cell-based; settings: probe p-aminobenzoic acid, read-out: FC
T1 sequence (P18440 whole entry): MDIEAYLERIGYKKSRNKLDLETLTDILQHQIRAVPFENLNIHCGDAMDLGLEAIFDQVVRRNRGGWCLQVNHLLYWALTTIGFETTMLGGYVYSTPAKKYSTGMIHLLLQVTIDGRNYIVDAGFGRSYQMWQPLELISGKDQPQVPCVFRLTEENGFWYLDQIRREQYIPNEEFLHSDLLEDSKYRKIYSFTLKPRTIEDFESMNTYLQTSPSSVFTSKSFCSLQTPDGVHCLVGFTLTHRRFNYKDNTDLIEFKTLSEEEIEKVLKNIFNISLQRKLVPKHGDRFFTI
Outline: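 HeLa cultured in RPMI 1640 with 5% FBS and treated with 0.5 μM TSA or DMSO vehicle for 24 hr at 37°C. Cells washed with PBS and sonicated in 20 mM Tris pH 7.4, 1 mM EDTA, 1 mM DTT. Lysates assayed at once for NAT1 activity by HPLC with p-aminobenzoic acid substrate. Mean ± SEM, n = 3.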

[3] = tested on: HeLa; experiment: Effect on NAT1 mRNA stability in human HeLa cells assessed as slope of mRNA decay curve at 0.5 uM after 24 hrs in presence of transcription inhibitor actinomycin D by qPCR method (reference value: -0.78 +/- 0.09/hr)
[4] = tested on: NAT1 mRNA; experiment: Increase in NAT1 mRNA expression in human HeLa cells at 0.5 uM after 24 hrs by qPCR method; assay type: ADME, cell-based; settings: read-out: FC
Outline: (§1)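 After 24 hr with 0.5 μM TSA or vehicle, HeLa NATb-derived NAT1 transcript quantified by qPCR. Cycling: 95°C 10 min, then 40 cycles (NATb) or 30 (β-actin) of 95°C 15 s, 50°C 20 s, 72°C. Single product checked by melt curve and gel. Normalised to β-actin; fold change by ΔΔCT. Mean ± SEM, n = 6; t-test.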

[5] = tested on: HeLa; experiment: Induction of acetylated histone H4 recruitment to NATb promoter in human HeLa cells at 0.5 uM after 6 hrs by ChIP assay
[6] = biological target: T1, NAT1 (arylamine N-acetyltransferase 1); experiment: Increase in NAT1 enzyme activity in 40% confluent human HeLa cells at 0.5 uM using p-aminobenzoic acid substrate after 24 hrs by HPLC method relative to untreated control; assay type: ADME, cell-based; settings: probe p-aminobenzoic acid, read-out: FC
Outline: (§2)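 HeLa seeded at 2 × 10⁵, 4 × 10⁵ or 6 × 10⁵ cells/well in 6-well plates (40, 80, 100% confluence at treatment). Treated with 0.5 μM TSA or vehicle for 24 hr. Sonicated lysates in 20 mM Tris pH 7.4, 1 mM EDTA, 1 mM DTT. NAT1 activity measured by HPLC with p-aminobenzoic acid substrate. Mean ± SEM, n = 3; Student's t-test versus vehicle.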

[7] = tested on: HeLa; experiment: Increase in NATa promoter activity in human HeLa cells at 0.5 uM after 24 hrs by qPCR method; assay type: ADME, cell-based
[8] = tested on: NATb promoter of NAT1; experiment: Induction of Sp1 recruitment to NATb promoter in human HeLa cells at 0.5 uM after 24 hrs by luciferase reporter gene assay; assay type: cell-based; settings: read-out: FC
[9] = tested on: HeLa; experiment: Increase in NATb promoter activity in human HeLa cells at 0.5 uM after 24 hrs by qPCR method; assay type: ADME, cell-based; outline: as §1
[10] = tested on: HeLa; experiment: Induction of Sp1 recruitment to NATb promoter in human HeLa cells nuclear extracts at 0.5 uM after 24 hrs by EMSA method; assay type: cell-based
Outline: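 Nuclear extracts from HeLa treated with 0.5 µM TSA or vehicle. 2 µg extract incubated with 1 × 10⁵ d.p.m. ³²P probe spanning the NATb Sp1 site, 30 min at room temperature, in binding buffer pH 7.9 with poly[d(I-C)]. Competition used 100-fold excess unlabelled wild-type or mutant probe; supershift used 2 µg Sp1 antibody. Run on 5% native PAGE at 4°C; phosphorimaging.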

[11] = tested on: NATb promoter of NAT1; experiment: Induction of NATb 3657 bp fragment upstream of exon 4 in human HeLa cells at 0.5 uM after 24 hrs by luciferase reporter gene assay; assay type: cell-based; settings: read-out: FC
Outline: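 HeLa seeded at 1.5 × 10⁵ cells/well and left overnight, then transfected (Lipofectamine 2000) with 1 µg of a deletion series of NATb promoter–firefly luciferase constructs (length = bp upstream of exon 4). After 4 hr, 0.5 µM TSA or DMSO for 24 hr; passive lysis buffer; luciferase read-out. Mean ± SEM, n = 3; t-test.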

[12] = biological target: T1, NAT1 (arylamine N-acetyltransferase 1); experiment: Increase in NAT1 enzyme activity in 100% confluent human HeLa cells at 0.5 uM using p-aminobenzoic acid substrate after 24 hrs by HPLC method relative to untreated control; assay type: ADME, cell-based; settings: probe p-aminobenzoic acid, read-out: FC; outline: as §2
[13] = tested on: HeLa; experiment: Induction of Sp1 recruitment to NATb promoter in human HeLa cells at 0.5 uM after 6 hrs by ChIP assay
[14] = tested on: HeLa; experiment: Induction of NATb Sp1 site in human HeLa cells at 0.5 uM after 24 hrs by luciferase reporter gene assay; assay type: cell-based

CC(/C=C/C(=O)NO)=C\[C@@H](C)C(=O)c1ccc(N(C)C)cc1 [TRICHOSTATIN]
fold induction at 24 h, 0.5 µM [1]: < 5 | fold induction at 24 h, 0.5 µM [2]: 3.2 | Activity [3]: -0.46 h⁻¹ | fold induction at 24 h, 0.5 µM [4]: 25 | Activity [5]: Toxic | fold induction at 24 h, 0.5 µM [6]: 4.1 | Activity [7]: Non-toxic | fold induction at 24 h, 0.5 µM [8]: 45 | Activity [9]: Toxic | Activity [10]: Toxic | fold induction at 24 h, 0.5 µM [11]: 18 | fold induction at 24 h, 0.5 µM [12]: < 1.5 | Activity [13]: Toxic | Activity [14]: Toxic
